Consider 11 compounds from ChEMBL document CHEMBL3132832, “Design of Potential Bisubstrate Inhibitors against Mycobacterium tuberculosis (Mtb) 1-Deoxy-D-Xylulose 5-Phosphate Reductoisomerase (Dxr)-Evidence of a Novel Binding Mode” (Medchemcomm, 2013).

Assay [1] is described as follows: Inhibition of His-tagged Mycobacterium tuberculosis DXR expressed in Escherichia coli BL21(DE3) using DXP as substrate assessed as oxidation of NADPH preincubated for 10 mins followed by NADPH and substrate addition by spectrophotometric analysis. An outline of the steps: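 Activity was read spectrophotometrically at 37 °C as NADPH oxidation. Enzyme was preincubated with inhibitor for 10 min at 37 °C before substrate. Run in duplicate. IC50 came from nonlinear regression of dose-response plots.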

The test system of assay [2] is Mycobacterium tuberculosis. Briefly: Inhibition of His-tagged Mycobacterium tuberculosis DXR expressed in Escherichia coli BL21(DE3) using DXP as substrate assessed as residual activity at 100 uM preincubated for 10 mins followed by NADPH and substrate addition by spectrophotometric analysis relative to control. An outline of the steps:
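IMAC-purified His-tagged Mtb Dxr was tested with inhibitor at 100 μM, preincubated 10 min at 37 °C before substrate. NADPH oxidation was followed spectrophotometrically at 37 °C. Inhibition is relative. Duplicate assays.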

In assay [3] the test system is Mycobacterium tuberculosis. Briefly: Antitubercular activity against Mycobacterium tuberculosis H37Rv ATCC 27294 after 2 weeks. The assay is classed as functional. The conditions noted are these: H37Rv ATCC 27294, 336 h. Summed up:
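Mtb H37Rv was grown to OD 0.5 in 7H9 with 0.05% Tween-80, 0.2% glycerol and ADC, then diluted 1:1000. Inhibitors from 50 mg/mL DMSO stocks were serially 2-fold diluted (eight dilutions). Three independent measurements.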

The test system of assay [4] is Mycobacterium tuberculosis. Briefly: Uncompetitive inhibition of His-tagged Mycobacterium tuberculosis DXR expressed in Escherichia coli BL21(DE3) using DXP as substrate at 5 to 50 uM by Lineweaver-Burk plot analysis in presence of 0.01 to 0.05 uM NADPH.
Assay [5] relates to Mycobacterium tuberculosis. The assay is described as follows: Competitive inhibition of His-tagged Mycobacterium tuberculosis DXR expressed in Escherichia coli BL21(DE3) using DXP as substrate at 5 to 50 uM by Lineweaver-Burk plot analysis in presence of NADPH. Summed up: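 For mode of inhibition versus DXP, purified His-tagged Mtb Dxr was run at 37 °C with NADPH fixed at 150 µM or 30 µM depending on inhibitor. Enzyme and inhibitor were preincubated 10 min at 37 °C before substrate. NADPH oxidation was followed spectrophotometrically. Duplicates were analysed by Lineweaver-Burk plots.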

Assay [6] relates to Mycobacterium tuberculosis. Briefly: Noncompetitive inhibition of His-tagged Mycobacterium tuberculosis DXR expressed in Escherichia coli BL21(DE3) using DXP as substrate at 5 to 50 uM by Lineweaver-Burk plot analysis in presence of 0.01 to 0.05 uM NADPH.

≈ marks a conversion by molar mass, not a printed value. Calls of active or inactive are those of the source. The rule behind the calls is not given here.

The IC50 is the concentration at which inhibition is half-maximal. On to `O=C(Cc1ccccc1)N(O)CCCP(=O)(O)O`, for which, in assay [1], the IC50 stood at 26.9 µM. `O=C(C1CCCCC1)N(O)CCCP(=O)(O)O`: in assay [2], the Activity amounted to 80%.

Broadly, the MIC99 is the lowest concentration that inhibits either 99% of growth or 99% of the strains tested, depending on the study. Compound `CCOP(=O)(CCCN(O)C(=O)CCCc1ccccc1)OCC` yielded an MIC99 in assay [3] of 200 µg/mL (≈ 560 µM). `CC(=O)N(CCCP(=O)(O)O)OCC1CCCCC1`: the Activity in assay [2] is 83.5%. The compound `CC(=O)N(O)CCCP(=O)([O-])O.[Na+]` returned an MIC99 in assay [3] greater than 500 µg/mL. The inhibition result in assay [4] and in assay [5] was “Active” in each case. The IC50 in assay [1] is 2.39 µM. Regarding `CC(=O)N(CCCP(=O)(O)O)OCCc1ccccc1`, the Activity in assay [2] was found to be 81.5%. For `CCOP(=O)(CCCN(O)C=O)OCC`, the MIC99 in assay [3] turned out to be 250 µg/mL (≈ 1050 µM). For the compound `CC(=O)N(CCCP(=O)(O)O)OCCCc1ccccc1`, the Activity in assay [2] is 77.5%.

`O=CN(O)CCCP(=O)(O)O` [FOSMIDOMYCIN] registered an MIC99 in assay [3] greater than 500 µg/mL. With `O=C(CCCc1ccccc1)N(O)CCCP(=O)([O-])O.[Na+]`, the MIC99 in assay [3] is greater than 200 µg/mL. Further, the inhibition result in assay [6] and in assay [5] was “Active” each time. The IC50 in assay [1] came to 17.8 µM.

On to `CC(=O)N(CCCP(=O)(O)O)OCc1ccc(C(C)C)cc1`, for which the IC50 in assay [1] was found to be 48.4 µM.
